Type in all cases: functional
The subject of one test is Micrococcus luteus. In words: Antibacterial activity against Micrococcus luteus by two-fold serial dilution method. Put shortly:
(§1)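 Standard two-fold serial dilution in 96-well microtest plates following NCCLS. Top dilutions printed as 32, 16, 8, 4, 2, 1, 0.5 ug/mL. Wells inoculated and held at 37 °C for 24 h. Growth judged visually and by spectrophotometer, in triplicate. MIC is the lowest concentration giving complete growth inhibition.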

Test [1] deals with Staphylococcus aureus. In words: Antibacterial activity against methicillin-resistant Staphylococcus aureus N315 by two-fold serial dilution method. The essentials:
(§2)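 MIC read as the lowest concentration giving complete growth inhibition. Two-fold serial dilutions were made in 96-well plates following NCCLS, giving a series down to 0.5 µg/mL (…32, 16, 8, 4, 2, 1, 0.5). Plates were inoculated and incubated at 37 °C for 24 h. A DMSO-with-inoculum control without drug was included. Growth was monitored visually and spectrophotometrically, in triplicate.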

For test [2], the system named is Staphylococcus aureus. Kind of test: Antibacterial activity against Staphylococcus aureus ATCC 25923 by two-fold serial dilution method. Put shortly: as §1
Another test deals with Bacillus spizizenii. In words: Antibacterial activity against Bacillus subtilis ATCC 6633 by two-fold serial dilution method. Put shortly:
as §1

The next test relates to Pseudomonas aeruginosa. Kind of test: Antibacterial activity against Pseudomonas aeruginosa by two-fold serial dilution method. The essentials: as §1
A further test concerns Escherichia coli. Kind of test: Antibacterial activity against Escherichia coli DH52 by two-fold serial dilution method. The essentials:
as §1

For a further test, the system named is Shigella dysenteriae. In words: Antibacterial activity against Shigella dysenteriae by two-fold serial dilution method. Put shortly:
as §2

Test [3] can be described thus: Antibacterial activity against Eberthella typhosa by two-fold serial dilution method. The essentials:
as §2

A further test has as its system Cyberlindnera jadinii. Kind of test: Antifungal activity against Candida utilis after 24 hrs by microbroth dilution method. To be noted: Williopsis jadinii. Put shortly:
(§3)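 Spore suspension prepared in sterile distilled water from one-day-old cultures on Sabouraud agar, final 1-5 x 10^3 spores/mL. Compounds were serially diluted in RPMI 1640 to give eleven dilutions. Incubation at 35 °C for 24 h. Growth read visually and spectrophotometrically, in triplicate. MIC is the lowest concentration with complete inhibition.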

The test system of the next test is Saccharomyces cerevisiae. Kind of test: Antifungal activity against Saccharomyces cerevisiae after 24 hrs by microbroth dilution method. Put shortly:
as §3

The subject of another test is Candida albicans. In words: Antifungal activity against Candida albicans ATCC 76615 after 24 hrs by microbroth dilution method. To be noted: ATCC 76615, 24 h. Put shortly: as §3
Another test concerns Pichia norvegensis. Kind of test: Antifungal activity against Candida mycoderma after 24 hrs by microbroth dilution method.

Values after ≈ are worked out from the molar mass of the structure shown.

On to `CCOC(=O)c1cn(CC(O)Cn2c([N+](=O)[O-])cnc2C)c2ccc(C)cc2c1=O` (racemic), for which the MIC worked out at 16 µg/mL (≈ 38.6 µM) with Micrococcus luteus; 8 µg/mL (≈ 19.3 µM) against Staphylococcus aureus [1]; 8 µg/mL (≈ 19.3 µM) in the test on Staphylococcus aureus [2]; 8 µg/mL (≈ 19.3 µM) against Bacillus spizizenii; 8 µg/mL (≈ 19.3 µM) against Pseudomonas aeruginosa; 4 µg/mL (≈ 9.65 µM) against Escherichia coli. In addition, the minimal inhibitory concentration (MIC) in the test with Shigella dysenteriae turned out to be 4 µg/mL (≈ 9.65 µM); in test [3], 8 µg/mL (≈ 19.3 µM); against Cyberlindnera jadinii it was 256 µg/mL (≈ 618 µM); in the test on Saccharomyces cerevisiae, 4 µg/mL (≈ 9.65 µM); with Candida albicans, 2 µg/mL (≈ 4.83 µM); in the test on Pichia norvegensis, 256 µg/mL (≈ 618 µM).

With `CCOC(=O)c1cn(CC(O)Cn2cnc([N+](=O)[O-])c2)c2ccc(F)cc2c1=O` (racemic), the MIC amounted to 4 µg/mL (≈ 9.89 µM) with Micrococcus luteus; 16 µg/mL (≈ 39.6 µM) in the test on Staphylococcus aureus [1]; 32 µg/mL (≈ 79.1 µM) with Staphylococcus aureus [2]; 8 µg/mL (≈ 19.8 µM) in the test on Bacillus spizizenii; 8 µg/mL (≈ 19.8 µM) against Pseudomonas aeruginosa; 16 µg/mL (≈ 39.6 µM) against Escherichia coli. The MIC with Shigella dysenteriae is 32 µg/mL (≈ 79.1 µM); in test [3], 32 µg/mL (≈ 79.1 µM); in the test on Cyberlindnera jadinii, 16 µg/mL (≈ 39.6 µM); against Saccharomyces cerevisiae, 16 µg/mL (≈ 39.6 µM); against Candida albicans, 32 µg/mL (≈ 79.1 µM); in the test on Pichia norvegensis, 32 µg/mL (≈ 79.1 µM).

Turning to `CCOC(=O)c1cn(CC(O)Cn2c([N+](=O)[O-])cnc2C)c2ccc(F)cc2c1=O` (racemic), the minimum inhibitory concentration (MIC) came to 8 µg/mL (≈ 19.1 µM) against Micrococcus luteus; 4 µg/mL (≈ 9.56 µM) in the test with Staphylococcus aureus [1]; 16 µg/mL (≈ 38.2 µM) against Staphylococcus aureus [2]; 8 µg/mL (≈ 19.1 µM) in the test on Bacillus spizizenii; 16 µg/mL (≈ 38.2 µM) with Pseudomonas aeruginosa; 8 µg/mL (≈ 19.1 µM) with Escherichia coli. Moreover, the minimum inhibitory concentration (MIC) was 8 µg/mL (≈ 19.1 µM) in the test on Shigella dysenteriae; 4 µg/mL (≈ 9.56 µM) in test [3]; 128 µg/mL (≈ 306 µM) in the test on Cyberlindnera jadinii; 32 µg/mL (≈ 76.5 µM) with Saccharomyces cerevisiae; 64 µg/mL (≈ 153 µM) in the test on Candida albicans; 128 µg/mL (≈ 306 µM) in the test with Pichia norvegensis.

For `CCOC(=O)c1cn(CC(O)Cn2c([N+](=O)[O-])cnc2C)c2c(F)cccc2c1=O` (racemic), the MIC with Micrococcus luteus is 8 µg/mL (≈ 19.1 µM); against Staphylococcus aureus [1], 8 µg/mL (≈ 19.1 µM); in the test with Staphylococcus aureus [2], 32 µg/mL (≈ 76.5 µM); with Bacillus spizizenii, 16 µg/mL (≈ 38.2 µM); with Pseudomonas aeruginosa, 16 µg/mL (≈ 38.2 µM); against Escherichia coli, 16 µg/mL (≈ 38.2 µM). The MIC turned out to be 8 µg/mL (≈ 19.1 µM) against Shigella dysenteriae; 4 µg/mL (≈ 9.56 µM) in [3]; 512 µg/mL (≈ 1220 µM) against Cyberlindnera jadinii; 256 µg/mL (≈ 612 µM) with Saccharomyces cerevisiae; 128 µg/mL (≈ 306 µM) in the test on Candida albicans; 128 µg/mL (≈ 306 µM) in the test on Pichia norvegensis.

In the case of `CCOC(=O)c1cn(CC2CO2)c2ccc(C)cc2c1=O` (racemic), the MIC is 64 µg/mL (≈ 223 µM) against Bacillus spizizenii, 2 µg/mL (≈ 6.96 µM) in [3] and 8 µg/mL (≈ 27.8 µM) with Pichia norvegensis.

Take `CCOC(=O)c1cn(CC2CO2)c2c(F)cc(F)cc2c1=O` (racemic): the MIC stood at 32 µg/mL (≈ 103 µM) against Bacillus spizizenii, 2 µg/mL (≈ 6.47 µM) in test [3], 512 µg/mL (≈ 1660 µM) with Cyberlindnera jadinii and 16 µg/mL (≈ 51.7 µM) against Pichia norvegensis.

Take `CCOC(=O)c1cn(CC(O)Cn2cnc([N+](=O)[O-])c2)c2c(Cl)cc(Cl)cc2c1=O` (racemic): the minimal inhibitory concentration (MIC) was 8 µg/mL (≈ 17.6 µM) in the test on Micrococcus luteus; 64 µg/mL (≈ 141 µM) in the test with Staphylococcus aureus [1]; 32 µg/mL (≈ 70.3 µM) against Staphylococcus aureus [2]; 4 µg/mL (≈ 8.79 µM) in the test on Bacillus spizizenii; 16 µg/mL (≈ 35.1 µM) against Pseudomonas aeruginosa; 16 µg/mL (≈ 35.1 µM) against Escherichia coli. Besides, the MIC against Shigella dysenteriae came to 8 µg/mL (≈ 17.6 µM); in test [3], 16 µg/mL (≈ 35.1 µM); with Cyberlindnera jadinii, 256 µg/mL (≈ 562 µM); against Saccharomyces cerevisiae, 32 µg/mL (≈ 70.3 µM); in the test on Candida albicans, 64 µg/mL (≈ 141 µM); in the test with Pichia norvegensis, 64 µg/mL (≈ 141 µM).

For `CCOC(=O)c1cn(CC(O)Cn2cnc([N+](=O)[O-])c2)c2c(F)cc(F)cc2c1=O` (racemic), the minimal inhibitory concentration (MIC) in the test with Micrococcus luteus amounted to 4 µg/mL (≈ 9.47 µM); against Staphylococcus aureus [1], 32 µg/mL (≈ 75.8 µM); with Staphylococcus aureus [2], 4 µg/mL (≈ 9.47 µM); with Bacillus spizizenii it was 8 µg/mL (≈ 18.9 µM); against Pseudomonas aeruginosa, 4 µg/mL (≈ 9.47 µM); in the test with Escherichia coli it was 8 µg/mL (≈ 18.9 µM). For the same compound, the MIC against Shigella dysenteriae was 16 µg/mL (≈ 37.9 µM); in [3], 2 µg/mL (≈ 4.74 µM); in the test with Cyberlindnera jadinii, 64 µg/mL (≈ 152 µM); in the test on Saccharomyces cerevisiae it was 128 µg/mL (≈ 303 µM); in the test with Candida albicans, 32 µg/mL (≈ 75.8 µM); against Pichia norvegensis, 16 µg/mL (≈ 37.9 µM).

In the case of `CCOC(=O)c1cn(CC2CO2)c2ccc(F)cc2c1=O` (racemic), the minimal inhibitory concentration (MIC) was 64 µg/mL (≈ 220 µM) against Bacillus spizizenii, 8 µg/mL (≈ 27.5 µM) in test [3] and 8 µg/mL (≈ 27.5 µM) in the test with Pichia norvegensis.

These data come from ChEMBL document CHEMBL3351780, “Novel hybrids of metronidazole and quinolones: synthesis, bioactive evaluation, cytotoxicity, preliminary antimicrobial mechanism and effect of metal ions on their transportation by human serum albumin” (Eur J Med Chem, 2014).
